The data set in a line: Drug level in Wistar rat plasma treated with 1-Hydroxyl-2-cyano-3-(4-(methyl-L-glutaminate-N5-yl)-benzyloxy)-12-oxo-oleana-2(3),9(11)-dien-28-oic Acid Methyl Ester assessed as esterase-mediated metabolite formation at 100 uM after 8 hrs by HPLC analysis. The data set is classed as ADME. Put shortly: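 Plasma, and kidney and liver homogenates in PBS, from three Wistar rats; substrate added at 100 μM at 37 °C; metabolite measured by HPLC every 60 min for 8 h; mean ± SD of three experiments.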

As to `COC(=O)[C@]12CCC(C)(C)C[C@H]1[C@H]1C(=O)C=C3[C@@]4(C)[C@@H](O)C(C#N)=C(OCc5ccc(NC(=O)CC[C@H](N)C(=O)O)cc5)C(C)(C)[C@@H]4CC[C@@]3(C)[C@]1(C)CC2`, the Drug metabolism result is reported as “Metabolite_Detected”.
